Laboratory results taken from ChEMBL document CHEMBL1132379, “2-thioether 5'-O-(1-thiotriphosphate)adenosine derivatives as new insulin secretagogues acting through P2Y-Receptors” (J Med Chem, 1999).

Target: T1, P2Y purinoceptor 1 (Meleagris gallopavo, UniProt P49652)
Assay: Agonistic activity for P2Y purinoceptor 1 of turkey erythrocyte membranes; call rule not given here
Assay type: functional
How it was run: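 [³H]myoinositol-labeled washed turkey erythrocytes (18–24 h, 37 °C), membranes made by hypotonic lysis; phospholipase C measured as total [³H]inositol phosphates (ion-exchange) after 5 min at 30 °C with GTPγS, pH 7.0 Hepes medium. EC50 from four-parameter logistic fit; at least three experiments with different membrane preparations, duplicate assays.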

T1 sequence (P49652 whole entry): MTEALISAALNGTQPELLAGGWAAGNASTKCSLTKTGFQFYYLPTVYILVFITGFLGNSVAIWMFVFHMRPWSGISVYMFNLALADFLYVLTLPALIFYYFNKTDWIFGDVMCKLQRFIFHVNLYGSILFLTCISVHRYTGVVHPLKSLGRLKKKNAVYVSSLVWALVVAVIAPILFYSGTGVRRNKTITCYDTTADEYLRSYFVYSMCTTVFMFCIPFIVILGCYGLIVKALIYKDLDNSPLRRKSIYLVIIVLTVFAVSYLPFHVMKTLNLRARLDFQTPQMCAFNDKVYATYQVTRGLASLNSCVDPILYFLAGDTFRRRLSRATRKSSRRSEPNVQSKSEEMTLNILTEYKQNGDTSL

SMILES | EC50 [nM]
CCCCCCSc1nc(N)c2ncn(C3O[C@H](COP(O)(O)=S)[C@@H](O)[C@H]3O)c2n1 (stereo partly drawn) | 2790
CCCCCCSc1nc(N)c2ncn(C3O[C@H](COP(=O)(O)OP(=O)(O)OP(=O)(O)O)[C@@H](O)[C@H]3O)c2n1 (stereo partly drawn) | 10
Nc1ncnc2c1ncn2[C@@H]1O[C@H](COP(=O)(O)OP(=O)(O)OP(=O)(O)O)[C@@H](O)[C@H]1O [ADENOSINE TRIPHOSPHATE] | 6350
CCCCCCSc1nc(N)c2ncn([C@@H]3O[C@H](COP(O)(=S)OP(=O)(O)OP(=O)(O)O)[C@@H](O)[C@H]3O)c2n1 (stereo in doubt; 5aB) | 21
Nc1nc(SCCc2ccc([N+](=O)[O-])cc2)nc2c1ncn2C1O[C@H](COP(=O)(O)OP(=O)(O)OP(=O)(O)O)[C@@H](O)[C@H]1O (stereo partly drawn) | 12
Nc1nc(SCCc2ccc([N+](=O)[O-])cc2)nc2c1ncn2[C@@H]1O[C@H](COP(O)(=S)OP(=O)(O)OP(=O)(O)O)[C@@H](O)[C@H]1O (stereo in doubt; 5bA) | 510
CCCCCCSc1nc(N)c2ncn([C@@H]3O[C@H](COP(=O)(O)O)[C@@H](O)[C@H]3O)c2n1 | 60
Nc1nc(SCCc2ccc([N+](=O)[O-])cc2)nc2c1ncn2[C@@H]1O[C@H](COP(O)(O)=S)[C@@H](O)[C@H]1O | 2360
Nc1nc(SCCc2ccc([N+](=O)[O-])cc2)nc2c1ncn2C1O[C@H](COP(=O)(O)O)[C@@H](O)[C@H]1O (stereo partly drawn) | 3000
Nc1nc(SCCc2ccc([N+](=O)[O-])cc2)nc2c1ncn2[C@@H]1O[C@H](COP(O)(=S)OP(=O)(O)OP(=O)(O)O)[C@@H](O)[C@H]1O (stereo in doubt; 5bB) | 890
CCCCCCSc1nc(N)c2ncn([C@@H]3O[C@H](COP(O)(=S)OP(=O)(O)OP(=O)(O)O)[C@@H](O)[C@H]3O)c2n1 (stereo in doubt; 5aA) | 17
Nc1ncnc2c1ncn2C1O[C@H](COP(O)(=S)OP(=O)(O)OP(=O)(O)O)[C@@H](O)[C@H]1O (stereo partly drawn) | 6280

Target: T1, P2Y purinoceptor 1
Assay: Compound was evaluated for its agonistic activity towards P2Y purinoceptor 1 in turkey erythrocyte membranes; NE=No effect
Assay type: functional, cell membranes
How it was run: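 Turkey erythrocytes labeled 18–24 h at 37 °C with 2-[3H]myoinositol in inositol-free DMEM, then lysed in hypotonic buffer (5 mM sodium phosphate pH 7.4, 5 mM MgCl2, 1 mM EGTA) to make membranes. Phospholipase C was assayed with GTPγS and graded nucleotide concentrations at 30 °C for 5 min, pH 7.0 Hepes medium. Total [3H]inositol phosphates were measured by ion-exchange chromatography. EC50 came from four-parameter logistic fits, ≥3 experiments on separate membrane preparations, duplicate assays.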

SMILES | EC50
Nc1ncnc2c1ncn2[C@@H]1O[C@H](COP(O)(O)=S)[C@@H](O)[C@H]1O | Not Active
